# Experimental data taken from ChEMBL document CHEMBL1125445, “Bis(maltolato)oxovanadium(IV) is a potent insulin mimic” (J Med Chem, 1992).
# How the values were obtained:
# Assay type in all cases: functional, organism-based
# [1] = organism: Rattus norvegicus; assay: Decrease in plasma cholesterol (mM) of male Wistar rats control treated (CT) group (number of rats = 11) which received compound dissolved in tap water
# Method in brief: (§1)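 Wistar males, with STZ diabetes from 60 mg/kg i.v. in saline or saline-injected controls. Treated groups got the compound ad libitum in drinking water (1.58 mM) and untreated groups got tap water. Plasma was taken after 4 weeks by centrifuging blood at 20000g for 10 min at 4 °C and kept at -70 °C until assay. Reported as mean ± SEM, with ANOVA then Newman-Keuls.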
# [2] = organism: Rattus norvegicus; assay: Decrease in plasma insulin (microUnits/mL) of male Wistar rats control treated (CT) group (number of rats = 11) which received compound dissolved in tap water; method in brief: as §1
# [3] = organism: Rattus norvegicus; assay: Decrease food (g/rat/day) intake in male Wistar rats diabetic treated (DT) group (number of rats = 12) which received compound dissolved in tap water
# Method in brief: (§2)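 Male Wistar rats; diabetes induced by a single tail-vein injection of streptozocin, 60 mg/kg in 0.9% NaCl, and non-diabetic rats got saline. Treated groups drank the compound in tap water (1.58 mM), and untreated groups drank tap water. Food and fluid intake per 24 h per cage was divided by rats per cage. Values at week 4, mean ± SEM, ANOVA/Newman-Keuls.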
# [4] = organism: Rattus norvegicus; assay: Decrease in plasma glucose (mM) in male Wistar rats diabetic treated (DT) group (number of rats = 12) which received compound dissolved in tap water; method in brief: as §1
# [5] = organism: Rattus norvegicus; assay: Decrease in plasma triglyceride (mM) of male Wistar rats control treated (CT) group (number of rats = 11) which received compound dissolved in tap water; method in brief: as §1
# [6] = organism: Rattus norvegicus; assay: Decrease in plasma cholesterol (mM) of Male Wistar ratsrecieved an equivalent volume of isotonic saline (C control group); method in brief: as §1
# [7] = test system: Rattus norvegicus; assay: Decrease in food (g/rat/day)in take in male Wistar rats diabetic (D) group (number of rats = 11) where the diabetic state was induced by intravenous administration of streptozocin (STZ) at 60 mg/kg; parameters: dose 60 mg/kg; method in brief: as §2
# [8] = organism: Rattus norvegicus; assay: Decrease in weight of male Wistar rats control treated (CT) group (number of rats = 11) which received compound dissolved in tap water
# Method in brief: (§3)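 Male Wistar rats housed 2–3 per cage on a 12 h light/dark cycle with free food and water. Diabetes was induced by i.v. streptozocin, 60 mg/kg in 0.9% NaCl, and controls got saline. Treated groups drank the compound at 1.58 mM in tap water. Body weight was recorded daily and reported at week 4 as mean ± SEM, with ANOVA/Newman-Keuls.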
# [9] = organism: Rattus norvegicus; assay: Decrease in fluid intake of Male Wistar ratsrecieved an equivalent volume of isotonic saline (C control group); method in brief: as §2
# [10] = test system: Rattus norvegicus; assay: Decrease in plasma insulin (microUnits/mL) in male Wistar rats diabetic (D) group (number of rats = 11) where the diabetic state was induced by intravenous administration of streptozocin (STZ) at 60 mg/kg; parameters: dose 60 mg/kg; method in brief: as §1
# [11] = organism: Rattus norvegicus; assay: Decrease in food intake of male Wistar rats control treated (CT) group (number of rats = 11) which received compound dissolved in tap water; method in brief: as §2
# [12] = organism: Rattus norvegicus; assay: Decrease in plasma insulin (microUnits/mL) of Male Wistar ratsrecieved an equivalent volume of isotonic saline (C control group); method in brief: as §1
# [13] = organism: Rattus norvegicus; assay: Decrease in fluid (mL/rat/day)-intake in male Wistar rats diabetic treated (DT) group (number of rats = 12) which received compound dissolved in tap water; method in brief: as §2
# [14] = organism: Rattus norvegicus; assay: Decrease weight(g) in male Wistar rats diabetic treated (DT) group (number of rats = 12) which received compound dissolved in tap water; method in brief: as §3
# [15] = test system: Rattus norvegicus; assay: Decrease in weight(g)in male Wistar rats diabetic (D) group (number of rats = 11) where the diabetic state was induced by intravenous administration of streptozocin (STZ) at 60 mg/kg; parameters: dose 60 mg/kg; method in brief: as §3
# [16] = organism: Rattus norvegicus; assay: Decrease in plasma cholesterol (mM) in male Wistar rats diabetic treated (DT) group (number of rats = 12) which received compound dissolved in tap water; method in brief: as §1
# [17] = test system: Rattus norvegicus; assay: Decrease in fluid (mL/rat/day)-intake-in male Wistar rats diabetic (D) group (number of rats = 11) where the diabetic state was induced by intravenous administration of streptozocin (STZ) at 60 mg/kg; parameters: dose 60 mg/kg; method in brief: as §2
# [18] = organism: Rattus norvegicus; assay: Decrease in plasma glucose (mM) of male Wistar rats control treated (CT) group (number of rats = 11) which received compound dissolved in tap water; method in brief: as §1
# [19] = organism: Rattus norvegicus; assay: Decrease in fluid intake of male Wistar rats control treated (CT) group (number of rats = 11) which received compound dissolved in tap water; method in brief: as §2
# [20] = test system: Rattus norvegicus; assay: Decrease in plasma cholesterol (mM)in male Wistar rats diabetic (D) group (number of rats = 11) where the diabetic state was induced by intravenous administration of streptozocin (STZ) at 60 mg/kg; parameters: dose 60 mg/kg; method in brief: as §1
# [21] = organism: Rattus norvegicus; assay: Decrease in plasma glucose (mM) of Male Wistar ratsrecieved an equivalent volume of isotonic saline (C control group); method in brief: as §1
# [22] = organism: Rattus norvegicus; assay: Decrease in plasma insulin (microUnits/mL) in male Wistar rats diabetic treated (DT) group (number of rats = 12) which received compound dissolved in tap water; method in brief: as §1
# [23] = organism: Rattus norvegicus; assay: Decrease in weight of Male Wistar ratsrecieved an equivalent volume of isotonic saline (C control group); method in brief: as §3
# [24] = organism: Rattus norvegicus; assay: Decrease in food intake of Male Wistar ratsrecieved an equivalent volume of isotonic saline (C control group); method in brief: as §2
# [25] = organism: Rattus norvegicus; assay: Decrease in plasma triglyceride (mM) of Male Wistar ratsrecieved an equivalent volume of isotonic saline (C control group); method in brief: as §1
# [26] = test system: Rattus norvegicus; assay: Decrease in plasma glucose (mM)in male Wistar rats diabetic (D) group (number of rats = 11) where the diabetic state was induced by intravenous administration of streptozocin (STZ) at 60 mg/kg; parameters: dose 60 mg/kg; method in brief: as §1
# [27] = organism: Rattus norvegicus; assay: Decrease in plasma triglyceride (mM) in male Wistar rats diabetic treated (DT) group (number of rats = 12) which received compound dissolved in tap water; method in brief: as §1
# [28] = test system: Rattus norvegicus; assay: Decrease in plasma triglyceride (mM)in male Wistar rats diabetic (D) group (number of rats = 11) where the diabetic state was induced by intravenous administration of streptozocin (STZ) at 60 mg/kg; parameters: dose 60 mg/kg; method in brief: as §1
substance,measurement,setting,value
BIS(MALTOLATO)OXOVANADIUM(IV),Plasma cholesterol,[1],1.7 mM
same,Plasma insulin,[2],21.6 uUnits ml-1
same,Food (g rat-1 day-1),[3],37.9
same,Plasma glucose,[4],7 mM
same,Plasma triglyceride,[5],2.1 mM
same,Plasma cholesterol,[6],1.4 mM
same,Food (g rat-1 day-1),[7],63.5
same,WEIGHT,[8],391 g
same,Fluid (ml rat-1 day-1),[9],59
same,Plasma insulin,[10],22 uUnits ml-1
same,Food (g rat-1 day-1),[11],28.8
same,Plasma insulin,[12],35.6 uUnits ml-1
same,Fluid (ml rat-1 day-1),[13],52
same,WEIGHT,[14],311 g
same,WEIGHT,[15],349 g
same,Plasma cholesterol,[16],1.6 mM
same,Fluid (ml rat-1 day-1),[17],264
same,Plasma glucose,[18],4.1 mM
same,Fluid (ml rat-1 day-1),[19],43
same,Plasma cholesterol,[20],2.4 mM
same,Plasma glucose,[21],4 mM
same,Plasma insulin,[22],21.9 uUnits ml-1
same,WEIGHT,[23],404 g
same,Food (g rat-1 day-1),[24],28.3
same,Plasma triglyceride,[25],1.8 mM
same,Plasma glucose,[26],13.9 mM
same,Plasma triglyceride,[27],1.9 mM
same,Plasma triglyceride,[28],2.7 mM
